ChEMBL document CHEMBL3813689, “Discovery of Potent Benzofuran-Derived Diapophytoene Desaturase (CrtN) Inhibitors with Enhanced Oral Bioavailability for the Treatment of Methicillin-Resistant Staphylococcus aureus (MRSA) Infections” (J Med Chem, 2016)
pIC50: −log10 of the molar value. The source made the active and inactive calls. The calls are words filed in the database; no cut-off is given here.

Assays:
[1] = system: Staphylococcus aureus; assay: Sensitization of methicillin-resistant Staphylococcus aureus USA300 LAC to H2O2 assessed as bacterial survival at 1 uM measured after 24 hrs (reference value: 14.2%); assay type: functional
[2] = system: Staphylococcus aureus; assay: Inhibition of staphyloxanthin pigment formation in methicillin-resistant Staphylococcus aureus USA300 LAC after 48 hrs by spectrophotometric method; assay type: functional, organism-based
Outline: (§1)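 MRSA grown in 4 mL TSB with 40 µL compound (2-fold serial dilutions from 20 mM DMSO stock) at 37 °C for 48 h, triplicate. Cells washed twice in PBS, pigment extracted with methanol, OD450 measured; IC50 from dose-response fit.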

[3] = Oral bioavailability in Sprague-Dawley rat at 10 mg/kg administered as single dose; assay type: ADME, organism-based; settings: in vivo
Outline: (§2)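 Male SD rats, 3 per group, single iv 5 mg/kg or oral 10 mg/kg. Blood sampled 0.083 (iv only), 0.25, 0.5, 1, 2, 4, 6, 8, 24 h postdose; plasma separated at 4 °C, stored −80 °C, analysed within 1 week. Parameters from plasma concentration-time data; F from dose-normalized AUC, oral vs iv.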

[4] = system: Staphylococcus aureus; assay: Antibacterial activity against Staphylococcus aureus Mu50 infected Balb/c mouse assessed as reduction of bacterial survival in kidney at 1.3 mg, ip bid administered for 4.5 days followed by bacterial infection measured after 5 days; assay type: functional
[5] = system: Staphylococcus aureus; assay: Inhibition of staphyloxanthin pigment formation in methicillin-resistant Staphylococcus aureus Mu50 after 48 hrs by spectrophotometric method; assay type: functional, organism-based; settings: Mu50, 48 h; outline: as §1
[6] = system: Staphylococcus aureus; assay: Suppression in growth of methicillin-resistant Staphylococcus aureus USA300 LAC at 0.2 mM measured after overnight incubation by spectrophotometric method; assay type: organism-based; settings: 200 µM
Outline: (§3)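 Compound from 20 mM DMSO stock diluted in TSB to final 0.2 or 0.05 mM; DMSO growth controls; paraffin overlay. Overnight cultures inoculated to final OD600 ≈ 0.05; incubated at 37 °C overnight with OD600 read every 30 min.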

[7] = system: Staphylococcus aureus; assay: Suppression in survival of Staphylococcus aureus Newman at 0.2 mM measured after overnight incubation by spectrophotometric method; assay type: ADME, organism-based; settings: 200 µM; outline: as §3
[8] = system: Rattus norvegicus; assay: Dose normalized AUC (0 to infinity) in Sprague-Dawley rat at 5 mg/kg, iv administered as single dose; assay type: ADME, organism-based; settings: in vivo; outline: as §2
[9] = system: Staphylococcus aureus; assay: Suppression in survival of methicillin-resistant Staphylococcus aureus Mu50 at 0.05 mM measured after overnight incubation by spectrophotometric method; assay type: ADME, organism-based; settings: 50 µM; outline: as §3
[10] = system: Staphylococcus aureus; assay: Sensitization of methicillin-resistant Staphylococcus aureus USA400 MW2 to immune clearance in human whole blood assessed as bacterial survival at 1 uM measured after 24 hrs (reference value: 10.2%); assay type: functional
[11] = system: Staphylococcus aureus; assay: Sensitization of methicillin-resistant Staphylococcus aureus Mu50 to H2O2 assessed as reduction in bacterial survival at 1 uM measured after 24 hrs relative to control; assay type: functional
Outline: (§4)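 Strains grown 24 h in TSB with or without inhibitor, washed twice in PBS, then diluted to 4 × 10^6 CFU per 250 µL reaction. H2O2 added to a final 1.5%. Tubes sealed and held 30 min at 37 °C. Reaction stopped with 1000 U/mL catalase. Survivors counted as CFU by serial dilution on TSA plates and compared with untreated (mock) bacteria.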

[12] = system: Staphylococcus aureus; assay: Sensitization of Staphylococcus aureus USA300 LAC to immune clearance in human whole blood assessed as bacterial survival at 1 uM measured after 24 hrs (reference value: 12.2%); assay type: functional
[13] = target: T1, 4,4'-diapophytoene desaturase (4,4'-diaponeurosporene-forming) (Staphylococcus aureus (strain Newman)) (UniProt O07855); settings: Staphylococcus aureus subsp. aureus str. Newman; 1 uM
T1 sequence (whole entry): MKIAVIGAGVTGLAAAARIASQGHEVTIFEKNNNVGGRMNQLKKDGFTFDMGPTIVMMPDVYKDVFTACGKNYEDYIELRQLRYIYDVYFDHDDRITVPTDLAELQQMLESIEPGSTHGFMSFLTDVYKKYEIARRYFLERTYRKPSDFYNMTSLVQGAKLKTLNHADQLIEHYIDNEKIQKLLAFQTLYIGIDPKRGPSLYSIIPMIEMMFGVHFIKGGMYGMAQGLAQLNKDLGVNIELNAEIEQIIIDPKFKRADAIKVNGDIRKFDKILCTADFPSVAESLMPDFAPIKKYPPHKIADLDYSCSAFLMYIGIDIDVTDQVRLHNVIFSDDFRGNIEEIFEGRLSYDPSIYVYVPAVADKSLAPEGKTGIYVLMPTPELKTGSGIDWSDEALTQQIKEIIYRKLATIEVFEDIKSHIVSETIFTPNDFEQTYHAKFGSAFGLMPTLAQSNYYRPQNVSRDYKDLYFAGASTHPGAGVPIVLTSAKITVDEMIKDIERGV

[14] = system: Staphylococcus aureus; assay: Sensitization of methicillin-resistant Staphylococcus aureus USA400 MW2 to H2O2 assessed as reduction in bacterial survival at 1 uM measured after 24 hrs relative to control; assay type: functional; outline: as §4
[15] = Aqueous solubility of the compound by HPLC method; assay type: physicochemical
Outline: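 Calibration with standards at 50, 100, 200, 400 and 800 µg/mL in methanol (peak area vs concentration). 10 mg solid stirred in 1 mL pure water for 24 h, more added if still clear; syringe-filtered, 10 µL injected; solubility read from calibration curve.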

[16] = Volume of distribution at steady state in Sprague-Dawley rat at 5 mg/kg, iv administered as single dose; assay type: ADME, organism-based; settings: in vivo, read-out: Vdss; outline: as §2
[17] = system: Staphylococcus aureus; assay: Antibacterial activity against Staphylococcus aureus Newman infected Balb/c mouse assessed as reduction of bacterial survival in kidney at 5.2 mg, ip bid administered for 4.5 days followed by bacterial infection measured after 5 days; assay type: functional
Outline: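 Female BALB/c mice, 6–8 weeks, dosed ip with compound in sterile water once and every 12 h for 108 h; water vehicle controls. Challenged 12 h after first dose with 1 × 10^7 CFU Newman by retro-orbital injection. Kidneys and hearts homogenised in PBS/0.1% Triton X-100 and plated on TSA for CFU. n = 13 mice; two-tailed Mann-Whitney.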

[18] = system: Staphylococcus aureus; assay: Sensitization of Staphylococcus aureus Newman to H2O2 assessed as reduction in bacterial survival at 1 uM measured after 24 hrs relative to control; assay type: functional; outline: as §4
[19] = system: Staphylococcus aureus; assay: Suppression in survival of methicillin-resistant Staphylococcus aureus USA300 LAC at 0.2 mM measured after overnight incubation by spectrophotometric method; assay type: ADME, organism-based; settings: 200 µM; outline: as §3
[20] = system: Staphylococcus aureus; assay: Sensitization of methicillin-resistant Staphylococcus aureus USA400 MW2 to H2O2 assessed as bacterial survival at 1 uM measured after 24 hrs (reference value: 11.7%); assay type: functional; settings: MW2, 24 h
[21] = system: Staphylococcus aureus; assay: Suppression in survival of methicillin-resistant Staphylococcus aureus USA400 MW2 at 0.05 mM measured after overnight incubation by spectrophotometric method; assay type: ADME, organism-based; settings: 50 µM; outline: as §3

`CN(C/C=C/c1ccc(C(F)(F)F)cc1)Cc1cccc2ccoc12.Cl` showed a survival at 1 µM [1] of 0.7%, a pIC50 [2] of 8.47 and a bioavailability [3] of 42.2%. For the same molecule, the Activity [4] was 0.68 deltalog10CFU, the pIC50 [5] was 9.42 and the Activity [6] was “Non-toxic”. For the same molecule, the Activity [7] was “Non-toxic”, the AUC/dose [8] was 1299.47 ng/mL.hr/(mg/kg) and the Activity [9] was “Non-toxic”. For the same molecule, the survival at 1 µM [10] was 1.3%, the “fold change (FC)” value [11] was 6 and the survival at 1 µM [12] was 1.2%. The inhibition [13] was “Active”, the “fold change (FC)” value [14] was 20 and the solubility [15] was 10 mg/mL. For the same molecule, the Vd [16] was 10.7 L/kg, the Activity [17] was 0.85 deltalog10CFU and the “fold change (FC)” value [18] was 30. For the same molecule, the Activity [19] was “Non-toxic”, the survival at 1 µM [20] was 0.6% and the Activity [21] was “Non-toxic”.
